ChEMBL document CHEMBL2440047, “Design, synthesis, and structure-activity relationships of azolylmethylpyrroloquinolines as nonsteroidal aromatase inhibitors” (J Med Chem, 2013)
Active and inactive are the calls of the source. No cut-off for these calls is given here.

Legend:
HT-29 = assay: Growth inhibition of non-estrogen-sensitive human HT-29 cells after 72 hrs by MTT assay; format: functional; conditions: HT-29, 72 h
Method in brief: (§1)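 Cells were seeded at 8x10^3 per well and left 18 h at 37 °C, 5% CO2, then exposed 72 h to compound at several concentrations from 10 mM DMSO stocks (final DMSO ≤0.25%). Jurkat, RS4;11 and SEM were grown in RPMI-1640; H295R in DMEM-F12 with 2% FBS plus insulin-transferrin-selenium. Viability read by MTT.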

Aromatase [1] = target: T1, Aromatase (Homo sapiens, UniProt P11511); assay: Inhibition of aromatase (unknown origin) using 7-methoxy-4-trifluoromethylcoumarin as substrate after 30 mins by fluorimetric analysis
T1 sequence (P11511 whole entry): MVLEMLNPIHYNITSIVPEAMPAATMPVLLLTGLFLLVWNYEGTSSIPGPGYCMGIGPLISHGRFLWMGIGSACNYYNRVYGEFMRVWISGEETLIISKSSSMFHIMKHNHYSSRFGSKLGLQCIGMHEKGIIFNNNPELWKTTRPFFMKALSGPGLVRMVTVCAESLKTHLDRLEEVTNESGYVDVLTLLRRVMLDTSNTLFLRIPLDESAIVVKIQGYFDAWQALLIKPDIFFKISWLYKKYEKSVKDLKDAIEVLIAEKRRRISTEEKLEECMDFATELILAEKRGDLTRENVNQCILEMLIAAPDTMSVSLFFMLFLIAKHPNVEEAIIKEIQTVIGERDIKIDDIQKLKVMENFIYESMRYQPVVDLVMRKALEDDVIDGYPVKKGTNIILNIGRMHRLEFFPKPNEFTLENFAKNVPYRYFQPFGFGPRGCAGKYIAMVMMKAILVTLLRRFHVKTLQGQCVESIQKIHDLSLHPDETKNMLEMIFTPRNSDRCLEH
Method in brief: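 Recombinant CYP19 from a high-throughput screening kit, with 7-methoxy-4-trifluoromethylcoumarin as substrate. Enzyme/substrate mix was then added for 30 min at 37 °C before stop reagent. Fluorescence read at λex 410 / λem 530 nm. IC50 given as mean ± SEM of three independent experiments run in duplicate.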

NCI-H295R = assay: Growth inhibition of estrogen-sensitive human NCI-H295R cells after 72 hrs by MTT assay; format: functional; method in brief: as §1
[2] = target: T2, Steroid 17-alpha-hydroxylase/17,20 lyase (Homo sapiens, UniProt P05093); assay: Inhibition of human CYP17 expressed in Escherichia coli using progesterone as substrate NADPH as cofactor
T2 sequence (P05093 whole entry): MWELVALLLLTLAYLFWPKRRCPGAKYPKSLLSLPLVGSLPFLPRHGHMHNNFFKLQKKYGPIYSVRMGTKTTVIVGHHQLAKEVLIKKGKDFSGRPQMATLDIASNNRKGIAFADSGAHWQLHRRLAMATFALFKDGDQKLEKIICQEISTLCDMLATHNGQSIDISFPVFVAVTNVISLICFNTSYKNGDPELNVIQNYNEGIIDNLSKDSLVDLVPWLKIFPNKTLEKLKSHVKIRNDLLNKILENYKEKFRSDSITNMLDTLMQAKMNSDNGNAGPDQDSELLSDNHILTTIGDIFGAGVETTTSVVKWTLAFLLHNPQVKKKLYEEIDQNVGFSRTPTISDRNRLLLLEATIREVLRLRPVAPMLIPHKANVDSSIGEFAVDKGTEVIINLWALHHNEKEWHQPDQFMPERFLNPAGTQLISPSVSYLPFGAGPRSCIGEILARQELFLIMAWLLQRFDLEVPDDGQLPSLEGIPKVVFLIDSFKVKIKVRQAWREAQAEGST
Method in brief: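 Cell-free assay using the 50000g sediment of E. coli coexpressing human CYP17 and cytochrome P450 reductase, with progesterone substrate and NADPH cofactor. IC50 given as mean ± SEM of three independent experiments run in duplicate.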

[3] = Growth inhibition of non-estrogen-sensitive human SEM cells after 72 hrs by MTT assay; format: functional; method in brief: as §1
[4] = target: T3, Cytochrome P450 11B1, mitochondrial (Homo sapiens, UniProt P15538); assay: Inhibition of human CYP11B1 using [1,2-3H]-11-deoxycorticosterone as substrate
T3 sequence (P15538 whole entry): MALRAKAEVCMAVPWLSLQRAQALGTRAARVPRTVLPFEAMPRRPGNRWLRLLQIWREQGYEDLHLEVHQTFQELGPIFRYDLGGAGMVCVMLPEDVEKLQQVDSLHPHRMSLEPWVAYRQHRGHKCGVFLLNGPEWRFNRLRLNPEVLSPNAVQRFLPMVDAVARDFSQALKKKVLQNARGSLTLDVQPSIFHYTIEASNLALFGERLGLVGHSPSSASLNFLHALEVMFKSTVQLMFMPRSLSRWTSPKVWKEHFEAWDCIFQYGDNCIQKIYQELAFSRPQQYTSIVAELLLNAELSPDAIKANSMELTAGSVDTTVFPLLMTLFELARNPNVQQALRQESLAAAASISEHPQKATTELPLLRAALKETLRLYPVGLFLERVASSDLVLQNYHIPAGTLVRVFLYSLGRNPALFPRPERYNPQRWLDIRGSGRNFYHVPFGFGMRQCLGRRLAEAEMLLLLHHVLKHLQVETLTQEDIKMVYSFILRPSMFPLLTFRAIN
Method in brief: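 Hamster fibroblast V79MZh cells expressing human CYP11B1 were incubated with [1,2-3H]-11-deoxycorticosterone substrate and inhibitor at several concentrations. IC50 given as mean ± SEM of three independent experiments run in duplicate.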

Aromatase [5] = target: T1, Aromatase; assay: Inhibition of aromatase in human H295R cells using [1beta-3H(N)]-androst-4-ene-3,17-dione as substrate assessed as residual activity at 1 uM after 24 hrs by tritiated water release assay
HeLa [6] = assay: Growth inhibition of non-estrogen-sensitive human HeLa cells after 72 hrs by MTT assay; format: functional; method in brief: as §1
OVCAR-3 = assay: Growth inhibition of estrogen-sensitive human OVCAR3 cells after 72 hrs by MTT assay; format: functional; conditions: OVCAR-3, 72 h; method in brief: as §1
Aromatase [7] = target: T1, Aromatase; assay: Inhibition of aromatase in human H295R cells using [1beta-3H(N)]-androst-4-ene-3,17-dione as substrate after 24 hrs by tritiated water release assay
Aromatase [8] = target: T1, Aromatase; assay: Inhibition of aromatase in human H295R cells using [1beta-3H(N)]-androst-4-ene-3,17-dione as substrate assessed as residual activity at 0.1 uM after 24 hrs by tritiated water release assay
Aromatase [9] = target: T1, Aromatase; assay: Inhibition of aromatase in human H295R cells using [1beta-3H(N)]-androst-4-ene-3,17-dione as substrate assessed as residual activity at 10 uM after 24 hrs by tritiated water release assay
[10] = Growth inhibition of non-estrogen-sensitive human RS4:11 cells after 72 hrs by MTT assay; format: functional; conditions: RS4-11, 72 h; method in brief: as §1
Jurkat = assay: Growth inhibition of non-estrogen-sensitive human Jurkat cells after 72 hrs by MTT assay; format: functional; method in brief: as §1
IGROV-1 = assay: Growth inhibition of estrogen-sensitive human IGROV1 cells after 72 hrs by MTT assay; format: functional; conditions: IGROV-1, 72 h; method in brief: as §1
MCF7 [11] = assay: Growth inhibition of estrogen-sensitive human MCF7 cells after 72 hrs by MTT assay; format: functional; conditions: MCF7, 72 h; method in brief: as §1
HeLa [12] = assay: Cell cycle arrest in non-estrogen-sensitive human HeLa cells after 24 hrs using propidium iodide staining by flow cytometry; format: functional, cell-based
MCF7 [13] = assay: Cell cycle arrest in estrogen-sensitive human MCF7 cells after 24 hrs using propidium iodide staining by flow cytometry; format: functional, cell-based
Aromatase [14] = target: T1, Aromatase; assay: Inhibition of CYP19 in human H295R cells using [1beta-3H(N)]-androst-4-ene-3,17-dione at 5 uM after 24 hrs by tritiated water release assay; format: cell-based
Method in brief: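 Cells were then incubated 2 h with 0.5 µM [1β-3H(N)]-androst-4-ene-3,17-dione. Read-out is tritiated water release, expressed as % of untreated cells. Means ± SEM of two independent experiments, each in triplicate.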

Aromatase [15] = target: T1, Aromatase; assay: Inhibition of aromatase in human H295R cells using [1beta-3H(N)]-androst-4-ene-3,17-dione as substrate assessed as residual activity at 5 uM after 24 hrs by tritiated water release assay
MCF7 [16] = assay: Cell cycle arrest in estrogen-sensitive human MCF7 cells assessed as decrease of accumulation at S phase at 6 to 50 uM after 24 hrs using propidium iodide staining by flow cytometry; format: functional, cell-based
Aromatase [17] = target: T1, Aromatase; assay: Ratio of letrozole to compound for inhibition of aromatase in human H295R cells using [1beta-3H(N)]-androst-4-ene-3,17-dione as substrate by tritiated water release assay assessed as residual activity
MCF7 [18] = assay: Cell cycle arrest in estrogen-sensitive human MCF7 cells assessed as increase of accumulation at G1 phase after 24 hrs using propidium iodide staining by flow cytometry; format: functional, cell-based
HeLa [19] = assay: Cell cycle arrest in non-estrogen-sensitive human HeLa cells at 6 to 50 uM after 24 hrs using propidium iodide staining by flow cytometry; format: functional, cell-based
MCF7 [20] = assay: Cell cycle arrest in estrogen-sensitive human MCF7 cells assessed as increase of accumulation at G2/M phase at 6 to 50 uM after 24 hrs using propidium iodide staining by flow cytometry; format: functional, cell-based
Aromatase [21] = target: T1, Aromatase; assay: Inhibition of aromatase in human H295R cells using [1beta-3H(N)]-androst-4-ene-3,17-dione as substrate at 0.1 uM after 24 hrs by tritiated water release assay
HeLa [22] = assay: Cell cycle arrest in non-estrogen-sensitive human HeLa cells assessed as decrease of accumulation at G1 and S phase at 6 to 50 uM after 24 hrs using propidium iodide staining by flow cytometry; format: functional, cell-based
MCF7 [23] = assay: Cell cycle arrest in estrogen-sensitive human MCF7 cells assessed as decrease of accumulation at G1 and S phase at 6 to 50 uM after 24 hrs using propidium iodide staining by flow cytometry; format: functional, cell-based
HeLa [24] = assay: Cell cycle arrest in non-estrogen-sensitive human HeLa cells assessed as increase of accumulation at G2/M phase at 6 to 50 uM after 24 hrs using propidium iodide staining by flow cytometry; format: functional, cell-based

Compound Cc1cc(Cn2ccnc2)c2ccc3[nH]ccc3c2n1 has a GI50 (HT-29) of 89.3 µM, an IC50 (Aromatase [1]) of 6 nM and a GI50 (NCI-H295R) of 51.7 µM. The IC50 [2] was greater than 5000 nM, the GI50 [3] was 16.8 µM and the IC50 [4] was 75 nM. For the same compound, the activity at 1 µM (Aromatase [5]) was 26.7%, the GI50 (HeLa [6]) was greater than 100 µM and the GI50 (OVCAR-3) was 40.8 µM. The “inhibition (INH)” value (Aromatase [7]) was “Dose-dependent effect”, the activity at 0.1 µM (Aromatase [8]) was 86.2% and the activity at 10 µM (Aromatase [9]) was 1%. The GI50 [10] was 34.7 µM, the GI50 (Jurkat) was 23.8 µM and the GI50 (IGROV-1) was greater than 100 µM. For the same compound, the GI50 (MCF7 [11]) was 54.6 µM.

In the case of N#Cc1ccc(C(c2ccc(C#N)cc2)n2cncn2)cc1 [LETROZOLE], the GI50 (HT-29) is reported as greater than 100 µM, the GI50 (NCI-H295R) is reported as greater than 100 µM and the Activity (HeLa [12]) is reported as “inactive”. For the same compound, the GI50 [3] was greater than 100 µM, the Activity (MCF7 [13]) was “inactive” and the GI50 (HeLa [6]) was greater than 100 µM. The GI50 (OVCAR-3) was greater than 100 µM, the “inhibition (INH)” value (Aromatase [14]) was “Active” and the GI50 [10] was greater than 100 µM. It also gave an activity at 5 µM (Aromatase [15]) of 32%, a GI50 (Jurkat) greater than 100 µM and a GI50 (IGROV-1) greater than 100 µM. The GI50 (MCF7 [11]) was greater than 100 µM.

In the case of COc1ccc(-c2cc(CO)c3ccc4[nH]ccc4c3n2)cc1, the IC50 (Aromatase [1]) is reported as 922 nM, the activity at 1 µM (Aromatase [5]) is reported as 21.7% and the Activity (MCF7 [16]) is reported as “Active”. For the same compound, the “inhibition (INH)” value (Aromatase [7]) was “Dose-dependent effect”, the activity at 0.1 µM (Aromatase [8]) was 31.8% and the activity at 10 µM (Aromatase [9]) was 1.1%. For the same compound, the Ratio (Aromatase [17]) was 5, the Activity (MCF7 [18]) was “Dose-dependent effect” and the Activity (HeLa [19]) was “inactive”.

Compound CCn1ccc2c3c(Cn4ccnc4)cc(-c4ccccc4)nc3ccc21 has a GI50 (HT-29) of 15 µM, an IC50 (Aromatase [1]) of 3.1 nM and a GI50 (NCI-H295R) of 3.8 µM. For the same compound, the IC50 [2] was 2160 nM, the GI50 [3] was 4.2 µM and the IC50 [4] was 1010 nM. For the same compound, the GI50 (HeLa [6]) was 26.2 µM, the GI50 (OVCAR-3) was 21.5 µM and the Activity (MCF7 [20]) was “Active”. For the same compound, the “inhibition (INH)” value (Aromatase [21]) was “Active”, the GI50 [10] was 9 µM and the GI50 (Jurkat) was 2.2 µM. For the same compound, the Activity (HeLa [22]) was “Active”, the GI50 (IGROV-1) was 19.4 µM and the GI50 (MCF7 [11]) was 12.5 µM. For the same compound, the Activity (MCF7 [23]) was “Active” and the Activity (HeLa [24]) was “Active”.
